# Platelet DG rel = modulates dense granule release in human platelets. human platelet-rich plasma, SFLLRN dense granule ATP release, luminescence. inhibition, %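 (compounds screened at 7.5 µM in platelet-rich plasma)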. 300,000 tested, 0.22% active. AID 1663;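 active = mean replicate score, as percent of positive control, at or above 50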
# Wee1 degr inh = inhibitors of human Wee1 degradation | 220,000 tested, 1.2% active | reporter increase, % at 5 µM | P30291 | AID 1321 | HeLa Luc-Wee1K328M stability, luciferase luminescence; 100% = proteasome inhibitor MG132 effect;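 active = activation above the mean of all tested compounds plus 3 SD, set per screening run, cut at about 8.8% in these data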;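 note: cells exposed to compound for 20 h before luminescence read; 0% = DMSO alone and 100% = MG132 at 30 µM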
# FXIIa inh = inhibitors of human coagulation factor XIIa. P00748. purified FXIIa, Boc-QGR-AMC fluorogenic substrate, 2 h. inhibition, % at 5 µM. 220,000 tested, 0.3% active; in the data active = inhibition above about 40%;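 note: 0% = enzyme with no compound and 100% = blank without enzyme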
# FXIa inh 1536 = inhibitors of human coagulation factor XIa; purified FXIa, Boc-Glu-Ala-Arg-AMC fluorogenic substrate; inhibition, % at 5 µM; 220,000 tested, 0.14% active; AID 798;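 active = inhibition of at least 40%; inactive = inhibition below 40%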;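 note: fluorescence of freed AMC excited at 355 nm; 0% = enzyme without compound and 100% = no enzyme blank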
# thrombin 1536 = inhibitors of human thrombin | AID 1046 | inhibition, % at 5 µM | 220,000 tested, 0.26% active | alpha-thrombin, Boc-VPR-AMC fluorogenic substrate cleavage | P00734;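 active = inhibition at or above 40%; inactive = inhibition below 40%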;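 note: 0% = enzyme with no compound and 100% = wells without enzyme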
#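 Material: Human alpha-thrombin protein | Buffer or medium: pH 7.5 Tris-saline with Tween 20 | Reagent: Boc-VPR-AMC substrate, 15 µM final | Schedule: Reaction at ambient temperature | Detection: AMC fluorescence at 355 nm excitation and 460 nm emission | Evaluation: Percent inhibition scaled between no-compound controls and no-enzyme blanks | Controls: no-compound enzyme wells and no-enzyme blanks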
# KLK5 inh = kallikrein 5 (human) inhibition; 210,000 tested, 0.59% active; AID 873; inhibition, % at 5 µM; recombinant hK5, fluorogenic AMC substrate cleavage; Q9Y337;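 active = inhibition of 40% or more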;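 note: 0% = enzyme controls without compound and 100% = no-enzyme blanks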
# Target sequence (Q9Y337 67-293 limits assumed): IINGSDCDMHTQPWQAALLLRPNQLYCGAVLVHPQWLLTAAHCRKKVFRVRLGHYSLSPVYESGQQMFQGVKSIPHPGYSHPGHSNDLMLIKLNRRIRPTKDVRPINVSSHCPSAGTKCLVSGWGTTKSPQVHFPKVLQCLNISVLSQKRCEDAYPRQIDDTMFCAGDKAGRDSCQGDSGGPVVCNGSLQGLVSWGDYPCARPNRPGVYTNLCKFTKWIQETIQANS
# * = called active by the depositor; / = not tested or not shown. Compounds with a hit are over-represented: about 1.8% of the library has one in this group of screens.
SMILES,Platelet DG rel,Wee1 degr inh,FXIIa inh,FXIa inh 1536,thrombin 1536,KLK5 inh
O=C(NC(=S)Nc1ccc(F)cc1)c1ccc2c(c1)OCCO2,-11,9.5*,-1,-5,3,-11
Cc1c(CCO)c(=O)[nH]n1S(=O)(=O)c1cccc(C(F)(F)F)c1,-14,/,/,/,/,/
O=c1[nH]c2cc3c(cc2cc1CN(Cc1nnnn1CC1CCCO1)C1CCCCC1)OCO3 (stereo not drawn),-2,-1,-11,-5,3,54*
C=CCN1C=CC(=CC=C(C#N)C#N)C=C1,-7,9,13,4,-2,4
CC1=NN(C(C#N)c2ccc([N+](=O)[O-])cc2)C(C)(C)C1 (stereo not drawn),-1,1,28,50*,22,57*
CC(=O)Nc1cccc(-c2nc3ccccc3c(=O)o2)c1,1,2,10,9,8,26
Cc1cc(O)c(C(C)C)cc1NC(=O)c1cccc(Cl)c1,-7,9.5*,15,10,0,7
O=C1Nc2ccc(Br)cc2C1(O)c1ccc(F)cc1 (stereo not drawn),-1,/,/,/,/,/
CCCC(=O)O[C@]1(C(=O)CCl)[C@@H](C)C[C@H]2[C@@H]3CCC4=CC(=O)C=C[C@]4(C)[C@@]3(F)C(=O)C[C@@]21C,1,2,14,5,-2,-10
O=C(NCc1ccc(F)cc1)C1CCN(S(=O)(=O)c2cccc3nonc23)CC1,-7,/,/,/,/,/
O=C(O)c1ccc(N=Nc2c(O)[nH]c3ccc(Br)cc23)cc1,6,/,/,/,/,/
CCCCCn1c(CN2CCCCC2CC)nc2c1c(=O)n(C)c(=O)n2C (stereo not drawn),0,11*,/,/,/,/
COc1ccc(-c2noc(-c3cccs3)n2)cc1OC,17,5,10,-6,-1,5
COc1ccc(N2C(=O)C(=O)/C(=C(/O)c3ccc(C)cc3)C2c2cccnc2)cc1 (stereo not drawn),16,10*,13,9,-1,-9
COc1ccc(-c2[nH]nc3c2C(c2ccsc2)C(C#N)=C(N)O3)cc1 (stereo not drawn),0,-3,-1,-3,4,81*
COc1cccc(OCc2nc3ccccc3[nH]2)c1,3,11*,11,4,-6,0
O=[N+]([O-])c1ccc(C2Nc3cccc4cccc(c34)N2)cc1,1,-4,9,15,12,63*
CC(C)c1nnc(NC(=O)CCC(=O)NC2CC2)s1,55*,/,/,/,/,/
COc1ccccc1N1CCN(C(=O)c2ccc(CS(=O)(=O)c3ccccc3OC)o2)CC1,-7,9.8*,-16,-11,-10,-22
Cc1ccc(S(=O)(=O)N2CCC(C(N)=O)CC2)cc1[N+](=O)[O-],10,/,/,/,/,/
N#C/C(=C(/O)CN1CCN(c2ccccc2F)CC1)c1nc(-c2ccc(Cl)cc2)cs1,-13,-1,15,4,6,-78
CCn1c(SCC(=O)N2CCN(c3ccccc3)CC2)nnc1-c1cc2cc(Cl)ccc2o1,-3,-2,47*,18,16,0
COc1ccc(/C=N/NC(=O)c2c(C)nc3ccccn23)cc1[N+](=O)[O-],-3,1,7,-8,0,5
COCCCn1cn[nH]c1=S,-5,0,22,28,-8,63*
N#Cc1ccsc1NC(=O)C1CCCN1S(=O)(=O)c1cccs1 (stereo not drawn),4,/,/,/,/,/
SMILES,Platelet DG rel,Wee1 degr inh,FXIIa inh,FXIa inh 1536,thrombin 1536,KLK5 inh
CCOC(=O)CNC(=O)Cn1cnc2c(nnn2-c2ccc(F)cc2)c1=O,5,-1,32,12,22,45*
COc1ccc2c(c1)-c1nc(NC(=O)c3cccs3)sc1CC2,2,3,22,49*,4,-14
COc1cccc(/C=N/Nc2snc(SC)c2C#N)c1,/,5,7,3,0,2
COCCn1c(-c2ccc(NC(C)=O)cc2)nc2c1c(=O)[nH]c(=O)n2CC(C)C,-11,/,/,/,/,/
O=C(O)c1ccc(NCc2nc3ccccc3n2Cc2ccccc2)cc1,17,-2,101*,24,18,27
O=C(CCCOc1ccc(Cl)cc1Cl)NCCc1ccccn1,3,/,/,/,/,/
COC(=O)c1nn(-c2ccc(-c3ccccc3)cc2)cc1O,64*,-1,3,-8,-1,-20
CN(C)c1ccc(N=Nc2nc3ccccc3n2C)cc1,182*,1,15,6,0,7
O=C(N(c1ccccc1)c1ccccc1)N(c1ccccc1)c1ccccc1,-7,0,7,10,-2,-2
Cn1cc([N+](=O)[O-])c(C(=O)Nc2sc3c(c2C#N)CCC3)n1,2,/,/,/,/,/
Cc1ccc(/C=N/Nc2cc(C)nc(NCc3ccccc3)n2)cc1,3,1,12,-4,2,4
CCOC(=O)c1cnc2cc(-c3ccc(Cl)cc3)nn2c1N,-9,-2,20,3,4,-4
CC(NC(=O)CN(C1CCCCC1)S(C)(=O)=O)c1ccccc1 (stereo not drawn),3,4,18,18,61*,36
Cc1nn(-c2ccccc2)c(Cl)c1/C=C1\SC(=S)N(C)C1=O,16,15*,11,10,-1,-5
O=C1CC(Nc2ccccc2)C(=O)N1c1ccc(N2CCOCC2)cc1 (stereo not drawn),/,-1,12,3,4,45*
COC(=O)c1ccc(C(=O)OC)c(NC(=O)Nc2ccc3c(c2)OCO3)c1,-1,8,-6,4,-10,33
COc1ccc(-c2ccc(-c3noc(-c4cccc(OC)c4)n3)c(OC)n2)cc1,-6,3,-10,-6,-1,60*
COC(=O)c1ccc(NC(=S)Nc2ccc(O)cc2)cc1,11,1,61*,28,14,33
Cc1cc(C)n2nc(SCC(=O)c3c(N)n(CC(C)C)c(=O)n(C)c3=O)nc2n1,0,1,5,3,-6,-4
O=C(O)CCC(=O)CCC(=O)c1ccc(Cl)cc1,-1,-2,33,9,14,44*
Cc1ccc(NC(=S)N(CCN2CCOCC2)Cc2cc3cc4c(cc3[nH]c2=O)OCO4)cc1,4,-1,10,7,2,/
COC(CN1C(=O)C(=O)/C(=C(/O)c2ccccc2)C1c1ccccn1)OC (stereo not drawn),-3,0,4,-2,-1,-1
CCCc1nc2n[nH]c(N)c2c2c1CCC2,-3,2,55*,35,3,-4
O=C1CSC(=S)N1N=C1CCCCCC1,/,13*,0,-3,-8,-55

# Bioassay records deposited in PubChem BioAssay by several laboratories.
